# ChEMBL document CHEMBL3632509, “Inhibition of Inflammatory and Neuropathic Pain by Targeting a Mu Opioid Receptor/Chemokine Receptor5 Heteromer (MOR-CCR5)” (J Med Chem, 2015)
# Calls of active or inactive are those of the source.
# What was measured:
# [1] = tested on: Mus musculus; assay: Selectivity ratio of ED50 for antinociceptive activity in i.c.v dosed ICR-CD1 mouse to ED50 for i.t dosed ICR-CD1 mouse; assay type: functional
# How it was run: (§1)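 Ratios compare i.c.v. with i.t. dosing, or untreated mice with LPS-pretreated mice (1 mg/kg i.p., 24 h). All mice are male ICR-CD1.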
# [2] = organism: Mus musculus; assay: Antinociceptive activity in LPS-induced ICR-CD1 mouse thermal hyperalgesia model assessed as withdrawal latency for radiant heat at 1000 pmol i.c.v by tail flick assay; assay type: functional
# How it was run: (§2)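 Male ICR-CD1 mice (17–25 g); LPS groups given LPS 1 mg/kg i.p. 24 h before testing, others untreated. Compound dissolved in 5% DMSO, diluted to <1% DMSO, given i.t. or i.c.v. in 5 µl to conscious mice. Radiant-heat tail flick, latency before and at peak time after drug, 10 s cut-off; %MPE = (test−control)/(10−control)×100. At least three groups of 8–10 mice per dose–response curve, each mouse used once.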
# [3] = tested on: Mus musculus; assay: Antinociceptive activity in i.t dosed LPS-induced ICR-CD1 mouse thermal hyperalgesia model assessed as withdrawal latency for radiant heat at ED50 after 24 hrs by tail flick assay; assay type: functional
# How it was run: (§3)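 Acute tolerance in male ICR-CD1 mice, either untreated or given LPS 1 mg/kg i.p. 24 h before testing. The ED80–90 dose is given i.t. or i.c.v. (5 µl, <1% DMSO) on day 1. The same dose is given again 24 h later to the same mouse and retested by radiant-heat tail flick (10 s cut-off, %MPE).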
# [4] = tested on: Mus musculus; assay: Antinociceptive activity in normal ICR-CD1 mouse assessed as withdrawal latency for radiant heat at 1000 pmol, icv by tail flick assay; assay type: functional; how it was run: as §2
# [5] = tested on: Mus musculus; assay: Selectivity ratio of ED50 for antinociceptive activity in i.c.v dosed LPS-induced ICR-CD1 mouse thermal hyperalgesia model to ED50 for i.t dosed LPS-induced ICR-CD1 mouse thermal hyperalgesia model; assay type: functional; how it was run: as §1
# [6] = tested on: Mus musculus; assay: Antinociceptive activity in i.t dosed LPS-induced ICR-CD1 mouse thermal hyperalgesia model assessed as withdrawal latency for radiant heat by tail flick assay; assay type: functional; how it was run: as §2
# [7] = tested on: Mus musculus; assay: Antinociceptive activity in i.t dosed LPS-induced ICR-CD1 mouse thermal hyperalgesia model assessed as withdrawal latency for radiant heat by tail flick assay relative to TAK-220 and N-((4aS,7S,7aR,12bS)-4a,9-Dihydroxy-3-methyl-2,3,4,4a,5,6,7,7a-octahydro-1H-4,12-methanobenzofuro[3,2-e][…]-7-yl)-2-((3,7,17-trioxo-5-oxa-2,8,16-triazaoctadecan-18-yl)oxy)acetamide combination; assay type: functional
# [8] = tested on: Mus musculus; assay: Toxicity in i.t dosed ICR-CD1 mouse at ED50 after 24 hrs; assay type: organism-based; details: in vivo, icv_or_intrathecal; how it was run: as §3
# [9] = tested on: Mus musculus; assay: Antinociceptive activity in i.t dosed normal ICR-CD1 mouse assessed as withdrawal latency for radiant heat by tail flick assay; assay type: functional; how it was run: as §2
# [10] = biological target: C-C chemokine receptor type 5 (Homo sapiens) (UniProt P51681); assay: Antagonist activity at CCR5 receptor (unknown origin) expressed in HEK293 cells assessed as inhibition of CCl5-induced calcium release at 1 uM by FLIPR assay; assay type: functional, cell-based
# Sequence of C-C chemokine receptor type 5 (Homo sapiens) (P51681 whole entry, looked up): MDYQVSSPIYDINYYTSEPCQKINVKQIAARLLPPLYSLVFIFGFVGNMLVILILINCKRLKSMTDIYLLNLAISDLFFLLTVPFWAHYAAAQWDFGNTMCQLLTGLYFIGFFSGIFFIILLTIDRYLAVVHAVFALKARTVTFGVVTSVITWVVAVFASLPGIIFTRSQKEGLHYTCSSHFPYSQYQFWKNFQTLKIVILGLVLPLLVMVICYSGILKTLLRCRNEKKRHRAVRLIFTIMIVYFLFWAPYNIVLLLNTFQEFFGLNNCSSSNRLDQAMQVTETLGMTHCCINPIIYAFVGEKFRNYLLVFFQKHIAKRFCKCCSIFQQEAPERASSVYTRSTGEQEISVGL
# [11] = organism: Mus musculus; assay: Antinociceptive activity in LPS-induced ICR-CD1 mouse thermal hyperalgesia model assessed as withdrawal latency for radiant heat at 1000 pmol i.t by tail flick assay; assay type: functional; how it was run: as §2
# [12] = organism: Mus musculus; assay: Antinociceptive activity in normal ICR-CD1 mouse assessed as withdrawal latency for radiant heat at 1000 pmol, it by tail flick assay; assay type: functional; how it was run: as §2
# [13] = organism: Mus musculus; assay: Antinociceptive activity in normal ICR-CD1 mouse assessed as withdrawal latency for radiant heat at 500 pmol, it by tail flick assay; assay type: functional; how it was run: as §2
# [14] = tested on: Mus musculus; assay: Antinociceptive activity in normal ICR-CD1 mouse assessed as withdrawal latency for radiant heat at 500 pmol, icv by tail flick assay; assay type: functional; how it was run: as §2
# [15] = tested on: Mus musculus; assay: Antinociceptive activity in i.c.v dosed normal ICR-CD1 mouse assessed as withdrawal latency for radiant heat by tail flick assay; assay type: functional; how it was run: as §2
# [16] = tested on: Mus musculus; assay: Antinociceptive activity in i.c.v dosed LPS-induced ICR-CD1 mouse thermal hyperalgesia model assessed as withdrawal latency for radiant heat by tail flick assay; assay type: functional; how it was run: as §2
# [17] = tested on: Mus musculus; assay: Toxicity in i.t dosed LPS-induced ICR-CD1 mouse thermal hyperalgesia model at ED50 after 24 hrs; assay type: organism-based; details: in vivo, icv_or_intrathecal; how it was run: as §3
# [18] = tested on: Mus musculus; assay: Toxicity in i.c.v dosed LPS-induced ICR-CD1 mouse thermal hyperalgesia model at ED50 after 24 hrs; assay type: organism-based; details: in vivo, icv_or_intrathecal; how it was run: as §3
# [19] = tested on: Mus musculus; assay: Toxicity in i.c.v dosed ICR-CD1 mouse at ED50 after 24 hrs; assay type: organism-based; details: in vivo, icv_or_intrathecal; how it was run: as §3
# [20] = organism: Mus musculus; assay: Antinociceptive activity in LPS-induced ICR-CD1 mouse thermal hyperalgesia model assessed as withdrawal latency for radiant heat at 500 pmol i.c.v by tail flick assay; assay type: functional; how it was run: as §2
# [21] = tested on: Mus musculus; assay: Antinociceptive activity in i.t dosed LPS-induced ICR-CD1 mouse thermal hyperalgesia model assessed as withdrawal latency for radiant heat at ED50 by tail flick assay in presence of 45 mg/kg, ip minocycline; assay type: functional, organism-based
# How it was run: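 Male ICR-CD1 mice get LPS 1 mg/kg i.p. and 24 h later minocycline HCl 45 mg/kg i.p. in distilled water. Test compound is given i.t. 4 h after minocycline. Antinociception is read by radiant-heat tail flick (10 s cut-off) as %MPE. The ED50 comes from a dose–response curve, groups of n=8.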
# [22] = tested on: Mus musculus; assay: Antinociceptive activity in i.t dosed LPS-induced ICR-CD1 mouse thermal hyperalgesia model assessed as withdrawal latency for radiant heat by tail flick assay relative to morphine; assay type: functional
# [23] = tested on: Mus musculus; assay: Selectivity ratio of ED50 for antinociceptive activity in i.t dosed normal ICR-CD1 mouse to ED50 for i.t dosed LPS-induced ICR-CD1 mouse thermal hyperalgesia model; assay type: functional; how it was run: as §1
# [24] = tested on: Mus musculus; assay: Antinociceptive activity in normal ICR-CD1 mouse assessed as withdrawal latency for radiant heat at 250 pmol, icv by tail flick assay; assay type: functional; how it was run: as §2
# [25] = tested on: Mus musculus; assay: Antinociceptive activity in i.t dosed complete Freund's adjuvant-induced ICR-CD1 mouse mechanical hyperalgesia model by von Frey test; assay type: functional
smiles,measurement,setting,value
Cc1ccc(N(CCCN2CCC(Cc3ccc(C(N)=O)cc3)CC2)C(=O)C2CCN(C(=O)COCC(=O)NCCCCCCCCCNC(=O)COCC(=O)N[C@H]3CC[C@@]4(O)[C@H]5Cc6ccc(O)c7c6[C@@]4(CCN5C)[C@H]3O7)CC2)cc1Cl,Ratio ED50,[1],63.98
same,MPE,[2],63.1%
same,MPE,[3],24%
same,MPE,[4],54.5%
same,Ratio ED50,[5],118.62
same,ED50,[6],8.43 pmol
same,Selectivity Index,[7],6.2
same,Activity,[8],Non-toxic
same,ED50,[9],15.83 pmol
CC(=O)N1CCC(C(=O)N(CCCN2CCC(Cc3ccc(C(N)=O)cc3)CC2)c2ccc(C)c(Cl)c2)CC1,Ratio ED50,[1],1
same,Activity,[10],Active
same,MPE,[2],7.6%
same,MPE,[11],49%
same,MPE,[4],26.2%
same,Ratio ED50,[5],6.48
same,MPE,[12],34.2%
CNC(=O)COCC(=O)NCCCCCCCNC(=O)COCC(=O)N1CCC(C(=O)N(CCCN2CCC(Cc3ccc(C(N)=O)cc3)CC2)c2ccc(C)c(Cl)c2)CC1,MPE,[2],51.9%
same,MPE,[11],32.4%
same,MPE,[13],28.1%
same,MPE,[14],43.9%
Cc1ccc(N(CCCN2CCC(Cc3ccc(C(N)=O)cc3)CC2)C(=O)C2CCN(C(=O)COCC(=O)NCCCCCNC(=O)COCC(=O)N[C@H]3CC[C@@]4(O)[C@H]5Cc6ccc(O)c7c6[C@@]4(CCN5C)[C@H]3O7)CC2)cc1Cl,Ratio ED50,[1],3.14
same,ED50,[15],358.2 pmol
same,Ratio ED50,[5],6.38
same,ED50,[16],187.1 pmol
same,ED50,[6],10.92 pmol
same,Activity,[17],Non-toxic
same,Activity,[18],Toxic
same,Selectivity Index,[7],4.8
same,Activity,[8],Toxic
same,ED50,[9],370.6 pmol
same,Activity,[19],Toxic
Cc1ccc(N(CCCN2CCC(Cc3ccc(C(N)=O)cc3)CC2)C(=O)C2CCN(C(=O)COCC(=O)NCCCCCCCCCCNC(=O)COCC(=O)N[C@H]3CC[C@@]4(O)[C@H]5Cc6ccc(O)c7c6[C@@]4(CCN5C)[C@H]3O7)CC2)cc1Cl,MPE,[20],41.1%
same,Activity,[21],inactive
same,fold change (FC),[22],1500
same,ED50,[6],0.01461 pmol
same,Activity,[17],Non-toxic
same,Selectivity Index,[7],3559
same,Activity,[8],Non-toxic
same,ED50,[9],45.75 pmol
same,Selectivity Index,[23],3000
same,MPE,[14],49.7%
Cc1ccc(N(CCCN2CCC(Cc3ccc(C(N)=O)cc3)CC2)C(=O)C2CCN(C(=O)COCC(=O)NCCCCCCCNC(=O)COCC(=O)N[C@H]3CC[C@@]4(O)[C@H]5Cc6ccc(O)c7c6[C@@]4(CCN5C)[C@H]3O7)CC2)cc1Cl,Ratio ED50,[1],1.5
same,MPE,[24],35.9%
same,Ratio ED50,[5],60.68
same,ED50,[16],692.4 pmol
same,ED50,[6],11.41 pmol
same,Activity,[17],Non-toxic
same,Activity,[18],Toxic
same,Selectivity Index,[7],4.5
same,Activity,[8],Toxic
same,ED50,[9],166.4 pmol
CNC(=O)COCC(=O)N1CCC(C(=O)N(CCCN2CCC(Cc3ccc(C(N)=O)cc3)CC2)c2ccc(C)c(Cl)c2)CC1,Activity,[10],Active
Cc1ccc(N(CCCN2CCC(Cc3ccc(C(N)=O)cc3)CC2)C(=O)C2CCN(C(=O)COCC(=O)NCCNC(=O)COCC(=O)N[C@H]3CC[C@@]4(O)[C@H]5Cc6ccc(O)c7c6[C@@]4(CCN5C)[C@H]3O7)CC2)cc1Cl,Ratio ED50,[1],3.29
same,ED50,[15],106.6 pmol
same,Ratio ED50,[5],5.32
same,ED50,[16],56.41 pmol
same,ED50,[6],10.6 pmol
same,Activity,[17],Non-toxic
same,Activity,[18],Toxic
same,Selectivity Index,[7],4.9
same,Activity,[8],Non-toxic
same,ED50,[9],32.34 pmol
same,Activity,[19],Toxic
CNC(=O)COCC(=O)NCCCCCCCNC(=O)COCC(=O)N[C@H]1CC[C@@]2(O)[C@H]3Cc4ccc(O)c5c4[C@@]2(CCN3C)[C@H]1O5,Ratio ED50,[1],0.95
same,ED50,[15],108.2 pmol
same,Ratio ED50,[5],7.93
same,ED50,[16],168.9 pmol
same,ED50,[6],21.29 pmol
same,Activity,[17],Toxic
same,Activity,[18],Toxic
same,Activity,[8],Toxic
same,ED50,[9],113.3 pmol
same,Activity,[19],Toxic
Cc1ccc(N(CCCN2CCC(Cc3ccc(C(N)=O)cc3)CC2)C(=O)C2CCN(C(=O)COCC(=O)NCCCCCCCCCCCCNC(=O)COCC(=O)N[C@H]3CC[C@@]4(O)[C@H]5Cc6ccc(O)c7c6[C@@]4(CCN5C)[C@H]3O7)CC2)cc1Cl,Ratio ED50,[1],2.97
same,MPE,[2],55.7%
same,MPE,[4],27.6%
same,ED50,[6],122.7 pmol
same,Activity,[17],Toxic
same,Selectivity Index,[7],0.4
same,Activity,[8],Toxic
same,ED50,[9],336.9 pmol
CN1CC[C@]23c4c5ccc(O)c4O[C@H]2[C@@H](O)C=C[C@H]3[C@H]1C5 [MORPHINE],Ratio ED50,[1],11
same,Ratio ED50,[5],8
same,ED50,[6],35 pmol
same,ED50,[25],15 pmol
same,ED50,[9],27 pmol
